# B1: Alcohol dehydrogenase 1A (Homo sapiens), P07327 (protein)
# chain: MSTAGKVIKCKAAVLWELKKPFSIEEVEVAPPKAHEVRIKMVAVGICGTDDHVVSGTMVTPLPVILGHEAAGIVESVGEGVTTVKPGDKVIPLAIPQCGKCRICKNPESNYCLKNDVSNPQGTLQDGTSRFTCRRKPIHHFLGISTFSQYTVVDENAVAKIDAASPLEKVCLIGCGFSTGYGSAVNVAKVTPGSTCAVFGLGGVGLSAIMGCKAAGAARIIAVDINKDKFAKAKELGATECINPQDYKKPIQEVLKEMTDGGVDFSFEVIGRLDTMMASLLCCHEACGTSVIVGVPPDSQNLSMNPMLLLTGRTWKGAILGGFKSKECVPKLVADFMAKKFSLDALITHVLPFEKINEGFDLLHSGKSIRTILMF
# Substrate: NC(=O)c1ccc[n+]([C@@H]2O[C@H](COP(=O)([O-])OP(=O)(O)OC[C@H]3O[C@@H](n4cnc5c(N)ncnc54)[C@H](O)[C@@H]3O)[C@@H](O)[C@H]2O)c1
# Assay: Michaelis-Menten constant against mammalian liver alcohol dehydrogenase (ADH)
# Details: Equus caballus
# Outline: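 NAD is varied and the A340 increase from NADH formation is monitored (ε 6.22 mM-1 cm-1). Buffers differ by enzyme: ADH in 0.1 M phosphate, pH 8.0, with ethanol 1.2 mM; GDH in 0.1 M phosphate, pH 7.0, with 10 μM EDTA; LDH and MDH in 0.05 M Tris-HCl, pH 9.0. At least duplicate.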
protein,measurement,value
B1,Km,25 µM

# — ChEMBL document CHEMBL1127319, “CNAD: a potent and specific inhibitor of alcohol dehydrogenase” (J Med Chem, 1994)
